Laboratory results from ChEMBL document CHEMBL1129661, “The chemistry of Pseudomonic acid. 15. Synthesis and antibacterial activity of a series of 5-alkyl, 5-alkenyl, and 5-heterosubstituted oxazoles” (1996).
Values after ≈ are worked out from the molar mass of the structure shown.

Key:
[1] = tested on: Moraxella catarrhalis; assay: Minimal inhibitory concentration of compound against Moraxella catarrhalis 1502; format: functional
Procedure, shortened: (§1)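 Agar dilution method. Each plate was spot-inoculated with 1 µL spots, about 10^6 CFU per spot. Plates were incubated 18-24 h at 37 °C.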

[2] = tested on: Streptococcus pneumoniae; assay: Minimal inhibitory concentration against Streptococcus pneumoniae PU7; format: functional; procedure, shortened: as §1
[3] = tested on: Haemophilus influenzae; assay: Minimal inhibitory concentration against Haemophilus influenzae H128; format: functional; procedure, shortened: as §1
[4] = tested on: Staphylococcus aureus; assay: Minimal inhibitory concentration against Staphylococcus aureus Oxford NCTC 6571; format: functional; procedure, shortened: as §1
[5] = tested on: Streptococcus pyogenes; assay: Minimal inhibitory concentration against Streptococcus pyogenes CN10; format: functional; procedure, shortened: as §1
[6] = tested on: Haemophilus influenzae; assay: Minimal inhibitory concentration against Haemophilus influenzae Q1; format: functional; procedure, shortened: as §1
[7] = tested on: Haemophilus influenzae; assay: Minimal inhibitory concentration against Haemophilus influenzae WY21; format: functional; procedure, shortened: as §1
[8] = tested on: Moraxella catarrhalis; assay: Minimal inhibitory concentration of compound against Moraxella catarrhalis 1502; No bacterial growth; format: functional, organism-based; procedure, shortened: as §1
[9] = tested on: Moraxella catarrhalis; assay: Minimal inhibitory concentration of compound against Moraxella catarrhalis H; format: functional; procedure, shortened: as §1
[10] = tested on: Streptococcus pneumoniae; assay: Minimal inhibitory concentration of compound against Streptococcus pneumoniae PU7; No bacterial growth; format: functional, organism-based; procedure, shortened: as §1
[11] = tested on: Streptococcus pyogenes; assay: Minimal inhibitory concentration of compound against Streptococcus pyogenes BCA; format: functional; procedure, shortened: as §1
[12] = tested on: Streptococcus pneumoniae; assay: Minimal inhibitory concentration of compound against Streptococcus pneumoniae 1629; format: functional; procedure, shortened: as §1
[13] = tested on: Staphylococcus aureus; assay: Minimal inhibitory concentration of compound against Staphylococcus aureus Russell; format: functional; procedure, shortened: as §1

Compound | MIC [1] [mg/L] | MIC [2] [mg/L] | MIC [3] [mg/L] | MIC [4] [mg/L] | MIC [5] [mg/L] | MIC [6] [mg/L] | MIC [7] [mg/L] | MIC [8] | MIC [9] [mg/L] | MIC [10] | MIC [11] [mg/L] | MIC [12] [mg/L] | MIC [13] [mg/L]
C/C(=C\c1ncc(N(C)c2ccccc2)o1)C[C@@H]1OC[C@H](C[C@@H]2O[C@H]2[C@@H](C)[C@H](C)O)[C@@H](O)[C@H]1O | 32 (≈ 67.7 µM) | 32 (≈ 67.7 µM) | 16 (≈ 33.9 µM) | 16 (≈ 33.9 µM) | 16 (≈ 33.9 µM) |  |  |  |  |  |  |  | 
C/C(=C\c1ncc(CCCC(=O)[O-])o1)C[C@@H]1OC[C@H](C[C@@H]2O[C@H]2[C@@H](C)[C@H](C)O)[C@@H](O)[C@H]1O.[Na+] | 32 | 64 |  | 32 | 64 |  | 8 |  |  |  |  |  | 
C/C(=C\c1ncc([S+]([O-])c2ccccc2)o1)C[C@@H]1OC[C@H](C[C@@H]2O[C@H]2[C@@H](C)[C@H](C)O)[C@@H](O)[C@H]1O (stereo partly drawn) | 16 (≈ 32.5 µM) | 16 (≈ 32.5 µM) |  | 16 (≈ 32.5 µM) | 4 (≈ 8.14 µM) | 2 (≈ 4.07 µM) |  |  |  |  |  |  | 
COC(=O)CCCCCCCCc1cnc(/C=C(\C)C[C@@H]2OC[C@H](C[C@@H]3O[C@H]3[C@@H](C)[C@H](C)O)[C@@H](O)[C@H]2O)o1 | 64 (≈ 119 µM) | 8 (≈ 14.9 µM) |  | 4 (≈ 7.44 µM) | 4 (≈ 7.44 µM) | 4 (≈ 7.44 µM) |  |  |  |  |  |  | 
C/C(=C\c1ncc(CCCCCCCCC(=O)[O-])o1)C[C@@H]1OC[C@H](C[C@@H]2O[C@H]2[C@@H](C)[C@H](C)O)[C@@H](O)[C@H]1O.[Na+] | 8 | 4 |  | 4 | 1 | 4 |  |  |  |  |  |  | 
CCCCc1cnc(/C=C(\C)C[C@@H]2OC[C@H](C[C@@H]3O[C@H]3[C@@H](C)[C@H](C)O)[C@@H](O)[C@H]2O)o1 | 4 (≈ 9.44 µM) | 4 (≈ 9.44 µM) |  | 1 (≈ 2.36 µM) | 0.5 (≈ 1.18 µM) | 1 (≈ 2.36 µM) |  |  |  |  |  |  | 
C/C(=C\c1ncco1)C[C@@H]1OC[C@H](C[C@@H]2O[C@H]2[C@@H](C)[C@H](C)O)[C@@H](O)[C@H]1O | 4 (≈ 10.9 µM) |  |  | 16 (≈ 43.5 µM) | 32 (≈ 87.1 µM) | 2 (≈ 5.44 µM) |  |  |  |  |  | 128 (≈ 348 µM) | 
C/C(=C\c1ncc(Oc2ccccc2)o1)C[C@@H]1OC[C@H](C[C@@H]2O[C@H]2[C@@H](C)[C@H](C)O)[C@@H](O)[C@H]1O | 16 (≈ 34.8 µM) | 16 (≈ 34.8 µM) | 8 (≈ 17.4 µM) | 8 (≈ 17.4 µM) | 8 (≈ 17.4 µM) |  |  |  |  |  |  |  | 
C/C(=C\C(=O)OCCCCCCCCC(=O)O)C[C@@H]1OC[C@H](C[C@@H]2O[C@H]2[C@@H](C)[C@H](C)O)[C@@H](O)[C@H]1O [MUPIROCIN] | 0.25 (≈ 0.499 µM) | 0.25 (≈ 0.499 µM) |  | 0.25 (≈ 0.499 µM) | 0.13 (≈ 0.26 µM) | 0.03 (≈ 0.0599 µM) |  |  |  |  |  |  | 
C/C(=C\c1ncc(C2SCCCS2)o1)C[C@@H]1OC[C@H](C[C@@H]2O[C@H]2[C@@H](C)[C@H](C)O)[C@@H](O)[C@H]1O | 0.5 (≈ 1.03 µM) | 4 (≈ 8.24 µM) |  | 1 (≈ 2.06 µM) | 1 (≈ 2.06 µM) | 1 (≈ 2.06 µM) |  |  |  |  |  |  | 
C/C(=C\c1ncc(Sc2ccccc2)o1)C[C@@H]1OC[C@H](C[C@@H]2O[C@H]2[C@@H](C)[C@H](C)O)[C@@H](O)[C@H]1O | 8 (≈ 16.8 µM) | 32 (≈ 67.3 µM) |  |  | 4 (≈ 8.41 µM) | 8 (≈ 16.8 µM) |  |  |  |  |  |  | 16 (≈ 33.6 µM)

Results, then the compound that gave them:

MIC [1] [mg/L] | MIC [2] [mg/L] | MIC [3] [mg/L] | MIC [4] [mg/L] | MIC [5] [mg/L] | MIC [6] [mg/L] | MIC [7] [mg/L] | MIC [8] | MIC [9] [mg/L] | MIC [10] | MIC [11] [mg/L] | MIC [12] [mg/L] | MIC [13] [mg/L] | Compound
32 (≈ 70.3 µM) | > 128 |  | > 128 | > 128 | 32 (≈ 70.3 µM) |  |  |  |  |  |  |  | CCOC(=O)Oc1cnc(/C=C(\C)C[C@@H]2OC[C@H](C[C@@H]3O[C@H]3[C@@H](C)[C@H](C)O)[C@@H](O)[C@H]2O)o1
 | 32 (≈ 62.9 µM) |  | 16 (≈ 31.5 µM) | 128 (≈ 252 µM) | 2 (≈ 3.93 µM) |  | No growth |  |  |  |  |  | COC(=O)c1nc(/C=C(\C)C[C@@H]2OC[C@H](C[C@@H]3O[C@H]3[C@@H](C)[C@H](C)O)[C@@H](O)[C@H]2O)oc1N1CCCCC1
4 (≈ 9.72 µM) | 2 (≈ 4.86 µM) |  | 2 (≈ 4.86 µM) | 2 (≈ 4.86 µM) | 0.5 (≈ 1.22 µM) |  |  |  |  |  |  |  | CCOc1cnc(/C=C(\C)C[C@@H]2OC[C@H](C[C@@H]3O[C@H]3[C@@H](C)[C@H](C)O)[C@@H](O)[C@H]2O)o1
16 | 64 |  | 64 | 64 | 16 |  |  |  |  |  |  |  | C/C(=C\c1ncc(/C=C/C(=O)[O-])o1)C[C@@H]1OC[C@H](C[C@@H]2O[C@H]2[C@@H](C)[C@H](C)O)[C@@H](O)[C@H]1O.[Na+]
2 (≈ 4.28 µM) | 4 (≈ 8.56 µM) |  | 1 (≈ 2.14 µM) | 0.5 (≈ 1.07 µM) |  | 1 (≈ 2.14 µM) |  |  |  |  |  |  | COC(=O)CCCc1cnc(/C=C(\C)C[C@@H]2OC[C@H](C[C@@H]3O[C@H]3[C@@H](C)[C@H](C)O)[C@@H](O)[C@H]2O)o1
 | 4 (≈ 9.02 µM) |  | 8 (≈ 18 µM) | 8 (≈ 18 µM) | 0.13 (≈ 0.293 µM) |  |  | 16 (≈ 36.1 µM) |  |  |  |  | CC[S+]([O-])c1cnc(/C=C(\C)C[C@@H]2OC[C@H](C[C@@H]3O[C@H]3[C@@H](C)[C@H](C)O)[C@@H](O)[C@H]2O)o1 (stereo partly drawn)
8 (≈ 20.1 µM) |  |  | 32 (≈ 80.5 µM) | 32 (≈ 80.5 µM) | 2 (≈ 5.03 µM) |  |  |  | No growth |  |  |  | C/C(=C\c1ncc(CO)o1)C[C@@H]1OC[C@H](C[C@@H]2O[C@H]2[C@@H](C)[C@H](C)O)[C@@H](O)[C@H]1O
 | 1 (≈ 2.21 µM) |  | 2 (≈ 4.43 µM) |  | 0.5 (≈ 1.11 µM) |  |  |  |  | 4 (≈ 8.86 µM) |  |  | COC(=O)/C=C/c1cnc(/C=C(\C)C[C@@H]2OC[C@H](C[C@@H]3O[C@H]3[C@@H](C)[C@H](C)O)[C@@H](O)[C@H]2O)o1
8 (≈ 18.7 µM) | 8 (≈ 18.7 µM) |  | 8 (≈ 18.7 µM) | 4 (≈ 9.36 µM) | 1 (≈ 2.34 µM) |  |  |  |  |  |  |  | CCSc1cnc(/C=C(\C)C[C@@H]2OC[C@H](C[C@@H]3O[C@H]3[C@@H](C)[C@H](C)O)[C@@H](O)[C@H]2O)o1
> 128 | > 128 |  | > 128 | > 128 | > 128 |  |  |  |  |  |  |  | C/C(=C\c1ncc(C(=O)[O-])o1)C[C@@H]1OC[C@H](C[C@@H]2O[C@H]2[C@@H](C)[C@H](C)O)[C@@H](O)[C@H]1O.[Na+]
8 (≈ 20.2 µM) | 64 (≈ 162 µM) |  | 2 (≈ 5.06 µM) | 16 (≈ 40.5 µM) | 4 (≈ 10.1 µM) |  |  |  |  |  |  |  | C/C(=C\c1ncc(C=O)o1)C[C@@H]1OC[C@H](C[C@@H]2O[C@H]2[C@@H](C)[C@H](C)O)[C@@H](O)[C@H]1O
> 128 | > 128 |  | > 128 | > 128 | 128 (≈ 281 µM) |  |  |  |  |  |  |  | COC(=O)c1nc(/C=C(\C)C[C@@H]2OC[C@H](C[C@@H]3O[C@H]3[C@@H](C)[C@H](C)O)[C@@H](O)[C@H]2O)oc1OC
 | 8 (≈ 17.8 µM) |  | 8 (≈ 17.8 µM) | 4 (≈ 8.88 µM) | 0.5 (≈ 1.11 µM) |  |  | 8 (≈ 17.8 µM) |  |  |  |  | C/C(=C\c1ncc(N2CCCCC2)o1)C[C@@H]1OC[C@H](C[C@@H]2O[C@H]2[C@@H](C)[C@H](C)O)[C@@H](O)[C@H]1O
16 (≈ 40.5 µM) | 16 (≈ 40.5 µM) |  | 2 (≈ 5.06 µM) |  | 2 (≈ 5.06 µM) |  |  |  |  |  |  |  | CCc1cnc(/C=C(\C)C[C@@H]2OC[C@H](C[C@@H]3O[C@H]3[C@@H](C)[C@H](C)O)[C@@H](O)[C@H]2O)o1
8 (≈ 17.7 µM) | 16 (≈ 35.4 µM) |  | 8 (≈ 17.7 µM) | 16 (≈ 35.4 µM) |  | 0.25 (≈ 0.554 µM) |  |  |  |  |  |  | COC(=O)/C=C\c1cnc(/C=C(\C)C[C@@H]2OC[C@H](C[C@@H]3O[C@H]3[C@@H](C)[C@H](C)O)[C@@H](O)[C@H]2O)o1
8 (≈ 18.8 µM) | 8 (≈ 18.8 µM) |  | 4 (≈ 9.4 µM) | 8 (≈ 18.8 µM) | 1 (≈ 2.35 µM) |  |  |  |  |  |  |  | COC(=O)c1cnc(/C=C(\C)C[C@@H]2OC[C@H](C[C@@H]3O[C@H]3[C@@H](C)[C@H](C)O)[C@@H](O)[C@H]2O)o1
